Source: ChEMBL document CHEMBL1154922, “Rapid P1 SAR of brain penetrant tertiary carbinamine derived BACE inhibitors” (Bioorg Med Chem Lett, 2010)
Activity calls are given as the source filed them. The rule behind the calls is not given here.

Columns and labels:
[1] = molecular target: Beta-secretase 1 (Homo sapiens) (UniProt P56817); experiment: Inhibition of BACE1-mediated production of secreted beta-secretase amino terminal fragment
Summary of the method: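 Cell-based sAPP_NF assay: cells express APP carrying the NF mutation, and secreted sAPP is the read-out. IC50 is given as mean ± deviation.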

[2] = molecular target: Beta-secretase 1 (Homo sapiens) (UniProt P56817); experiment: Inhibition of BACE1 at pH 6.5
Summary of the method: (§1)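 Enzymatic BACE-1 inhibition assay run at the pH given in each line. Potency is reported as the inflection point (IP), in nM.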

[3] = tested on: Rhesus monkey; experiment: Reduction in CSF amyloid beta40 level in cisterna magna ported Rhesus monkey at 5 mg/kg, po co-administered with CYP inhibitor ritonavir 10 mg/kg, po measured after 4 hrs by sandwich ELISA; assay type: functional, organism-based; settings: Macaca mulatta
[4] = organism: Mus musculus; experiment: Inhibition of mouse P-glycoprotein assessed as PGP ratio
[5] = molecular target: ATP-dependent translocase ABCB1 (Homo sapiens, UniProt P08183); experiment: Inhibition of human P-glycoprotein assessed as PGP ratio
Sequence of ATP-dependent translocase ABCB1 (P08183 whole entry): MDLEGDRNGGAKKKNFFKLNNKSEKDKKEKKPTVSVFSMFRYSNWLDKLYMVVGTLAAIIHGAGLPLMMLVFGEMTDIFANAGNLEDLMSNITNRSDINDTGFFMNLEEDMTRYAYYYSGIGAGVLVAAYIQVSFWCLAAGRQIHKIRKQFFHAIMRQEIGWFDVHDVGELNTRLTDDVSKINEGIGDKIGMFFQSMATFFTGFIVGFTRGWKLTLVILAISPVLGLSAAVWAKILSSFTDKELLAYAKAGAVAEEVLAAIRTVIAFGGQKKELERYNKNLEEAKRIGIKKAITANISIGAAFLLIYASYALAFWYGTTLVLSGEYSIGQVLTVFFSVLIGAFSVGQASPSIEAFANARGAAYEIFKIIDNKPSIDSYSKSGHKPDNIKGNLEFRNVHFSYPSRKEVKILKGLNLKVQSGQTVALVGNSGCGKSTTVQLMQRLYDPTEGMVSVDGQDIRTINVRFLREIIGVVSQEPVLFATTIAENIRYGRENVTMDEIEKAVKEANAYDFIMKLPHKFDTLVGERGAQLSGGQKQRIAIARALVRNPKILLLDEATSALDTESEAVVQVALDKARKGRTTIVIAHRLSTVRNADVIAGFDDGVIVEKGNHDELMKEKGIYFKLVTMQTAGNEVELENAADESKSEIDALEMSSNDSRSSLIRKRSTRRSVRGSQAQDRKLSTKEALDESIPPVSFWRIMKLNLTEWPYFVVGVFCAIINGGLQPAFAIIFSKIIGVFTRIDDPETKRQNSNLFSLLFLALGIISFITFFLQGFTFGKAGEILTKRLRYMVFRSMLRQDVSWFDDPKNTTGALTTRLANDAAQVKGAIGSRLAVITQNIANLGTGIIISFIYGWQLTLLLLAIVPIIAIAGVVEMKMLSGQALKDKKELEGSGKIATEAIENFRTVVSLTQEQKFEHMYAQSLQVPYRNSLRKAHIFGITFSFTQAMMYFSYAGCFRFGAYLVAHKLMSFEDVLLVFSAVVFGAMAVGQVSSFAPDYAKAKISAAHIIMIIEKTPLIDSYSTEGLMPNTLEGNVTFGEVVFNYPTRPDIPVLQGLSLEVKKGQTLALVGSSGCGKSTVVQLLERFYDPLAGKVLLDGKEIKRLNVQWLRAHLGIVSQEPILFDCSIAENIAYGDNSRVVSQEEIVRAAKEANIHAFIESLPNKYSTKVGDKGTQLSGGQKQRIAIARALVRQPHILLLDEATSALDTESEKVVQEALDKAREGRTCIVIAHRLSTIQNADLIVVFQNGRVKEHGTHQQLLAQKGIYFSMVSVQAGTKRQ

[6] = tested on: Rhesus monkey; experiment: Reduction in CSF amyloid beta42 level in cisterna magna ported Rhesus monkey at 15 mg/kg, po co-administered with CYP inhibitor ritonavir 10 mg/kg, po measured after 4 hrs by sandwich ELISA; assay type: functional, organism-based; settings: Macaca mulatta
[7] = Plasma concentration in Rhesus monkey at 5 mg/kg, po co-administered with CYP inhibitor ritonavir 10 mg/kg, po after 4 hrs; assay type: ADME, organism-based, Macaca mulatta
Summary of the method: (§2)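 In a satellite PK experiment, rhesus monkeys (n = 3) received the test article at the stated dose together with 10 mpk ritonavir. Plasma levels (µM) were measured at 4 h and 24 h and averaged with standard deviations. Values below the limit of quantitation are marked BLQ.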

[8] = tested on: Rhesus monkey; experiment: Plasma concentration in Rhesus monkey at 5 mg/kg, po co-administered with CYP inhibitor ritonavir 10 mg/kg, po after 24 hrs; assay type: ADME, organism-based, Macaca mulatta; settings: in vivo, BLD = below limit of detection; summary of the method: as §2
[9] = Plasma concentration in Rhesus monkey at 15 mg/kg, po co-administered with CYP inhibitor ritonavir 10 mg/kg, po after 4 hrs; assay type: ADME, organism-based, Macaca mulatta; summary of the method: as §2
[10] = tested on: Rhesus monkey; experiment: Reduction in CSF soluble APPbeta level in cisterna magna ported Rhesus monkey at 15 mg/kg, po co-administered with CYP inhibitor ritonavir 10 mg/kg, po measured after 4 hrs by sandwich ELISA; assay type: functional, organism-based; settings: Macaca mulatta
[11] = Plasma concentration in Rhesus monkey at 15 mg/kg, po co-administered with CYP inhibitor ritonavir 10 mg/kg, po after 24 hrs; assay type: ADME, organism-based, Macaca mulatta; summary of the method: as §2
[12] = tested on: Rhesus monkey; experiment: Reduction in CSF amyloid beta40 level in cisterna magna ported Rhesus monkey at 15 mg/kg, po co-administered with CYP inhibitor ritonavir 10 mg/kg, po measured after 24 hrs by sandwich ELISA; assay type: functional, organism-based; settings: Macaca mulatta
[13] = Ratio of drug level in brain to plasma in transgenic mouse at 30 mg/kg, ip; settings: brain and plasma
[14] = molecular target: Beta-secretase 1 (Homo sapiens) (UniProt P56817); experiment: Inhibition of BACE1 at pH 4.5; summary of the method: as §1
[15] = tested on: Rhesus monkey; experiment: Reduction in CSF amyloid beta40 level in cisterna magna ported Rhesus monkey at 15 mg/kg, po co-administered with CYP inhibitor ritonavir 10 mg/kg, po measured after 4 hrs by sandwich ELISA; assay type: functional, organism-based; settings: Macaca mulatta
[16] = tested on: Rhesus monkey; experiment: Reduction in CSF soluble APPbeta level in cisterna magna ported Rhesus monkey at 15 mg/kg, po co-administered with CYP inhibitor ritonavir 10 mg/kg, po measured after 4 hrs by sandwich ELISA; settings: Macaca mulatta
[17] = tested on: Rhesus monkey; experiment: Reduction in CSF amyloid beta42 level in cisterna magna ported Rhesus monkey at 15 mg/kg, po co-administered with CYP inhibitor ritonavir 10 mg/kg, po measured after 4 hrs by sandwich ELISA; settings: Macaca mulatta
[18] = Partition coefficient, log P of the compound; assay type: physicochemical; settings: octanol/water

Sequence of Beta-secretase 1 (Homo sapiens) (P56817 whole entry, the tested form may be a part): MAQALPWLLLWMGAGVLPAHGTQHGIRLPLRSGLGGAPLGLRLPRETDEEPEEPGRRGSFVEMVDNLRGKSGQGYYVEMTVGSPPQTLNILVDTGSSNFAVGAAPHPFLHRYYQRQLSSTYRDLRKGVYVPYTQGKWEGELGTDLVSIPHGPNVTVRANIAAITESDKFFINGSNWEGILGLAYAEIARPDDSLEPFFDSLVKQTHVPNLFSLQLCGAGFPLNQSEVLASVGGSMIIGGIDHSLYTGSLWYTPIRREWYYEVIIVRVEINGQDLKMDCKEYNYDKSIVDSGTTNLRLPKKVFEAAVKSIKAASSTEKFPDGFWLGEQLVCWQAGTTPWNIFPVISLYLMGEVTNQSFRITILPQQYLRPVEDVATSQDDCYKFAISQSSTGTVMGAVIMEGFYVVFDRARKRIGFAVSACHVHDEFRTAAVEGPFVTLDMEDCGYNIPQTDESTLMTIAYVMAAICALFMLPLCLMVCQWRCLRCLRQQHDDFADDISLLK

IP [1] | IP [2] | SMILES | other results
> 2200 nM | 1300 nM | CCCC[C@@](C)(N)c1nnc(-c2cc(N(CCOC)C[C@H]3C[C@@H]3C)nc(N(C)S(C)(=O)=O)c2Cl)o1 | –
304 nM | 17 nM | COCCN(C[C@H]1C[C@@H]1C)c1cc(-c2nnc([C@](C)(N)Cc3cccc(F)c3)o2)c(Cl)c(N(C)S(C)(=O)=O)n1 | –
– | > 600000 nM | COCCN(C[C@H]1C[C@@H]1C)c1cc(-c2nnc([C@](C)(N)Cc3ccc(Br)cc3Br)o2)c(Cl)c(N(C)S(C)(=O)=O)n1 | –
195 nM | 15 nM | COCCN(C[C@H]1C[C@@H]1C)c1cc(-c2nnc([C@](C)(N)Cc3ccccc3F)o2)c(Cl)c(N(C)S(C)(=O)=O)n1 | –
> 6700 nM | 340 nM | COCCN(C[C@H]1C[C@@H]1C)c1cc(-c2nnc([C@](C)(N)Cc3ccccc3Cl)o2)c(Cl)c(N(C)S(C)(=O)=O)n1 | –
– | 9900 nM | COCCN(C[C@H]1C[C@@H]1C)c1cc(-c2nnc([C@](C)(N)Cc3ccnc(OC)c3)o2)c(Cl)c(N(C)S(C)(=O)=O)n1 | –
– | 3500 nM | COCCN(C[C@H]1C[C@@H]1C)c1cc(-c2nnc([C@](C)(N)Cc3ccccc3OC)o2)c(Cl)c(N(C)S(C)(=O)=O)n1 | –
3190 nM | 375 nM | COCCN(C[C@H]1C[C@@H]1C)c1cc(-c2nnc([C@](C)(N)Cc3ccco3)o2)c(Cl)c(N(C)S(C)(=O)=O)n1 | –
4320 nM | 65 nM | COCCN(C[C@H]1C[C@@H]1C)c1cc(-c2nnc([C@](C)(N)Cc3cccc(Cl)c3)o2)c(Cl)c(N(C)S(C)(=O)=O)n1 | –
320 nM | 4 nM | COCCN(C[C@H]1C[C@@H]1C)c1cc(-c2nnc([C@](C)(N)Cc3ccc(Cl)cc3)o2)c(Cl)c(N(C)S(C)(=O)=O)n1 | –
4300 nM | 180 nM | COCCN(C[C@H]1C[C@@H]1C)c1cc(-c2nnc([C@](C)(N)Cc3ccc(OC)cc3)o2)c(Cl)c(N(C)S(C)(=O)=O)n1 | –
1930 nM | 142 nM | COCCN(C[C@H]1C[C@@H]1C)c1cc(-c2nnc([C@](C)(N)Cc3ccoc3)o2)c(Cl)c(N(C)S(C)(=O)=O)n1 | –
– | 49000 nM | COCCN(C[C@H]1C[C@@H]1C)c1cc(-c2nnc([C@](C)(N)Cc3ncco3)o2)c(Cl)c(N(C)S(C)(=O)=O)n1 | –
– | 1400 nM | COCCN(C[C@H]1C[C@@H]1C)c1cc(-c2nnc([C@](C)(N)Cc3ccc(OC)nc3)o2)c(Cl)c(N(C)S(C)(=O)=O)n1 | –
15 nM | 2 nM | COCCN(C[C@H]1C[C@@H]1C)c1cc(-c2nnc([C@](C)(N)Cc3ccc(F)cc3)o2)c(Cl)c(N(C)S(C)(=O)=O)n1 | Activity [3]: Active; Ratio [4]: 1.9; Ratio [5]: 1.1; Activity [6]: Active; concentration at 4 h [7]: 1310 nM; Cp [8]: BLD; concentration at 4 h [9]: 2340 nM; Activity [10]: Active; concentration at 24 h [11]: 30 nM
– | 1500 nM | COCCN(C[C@H]1C[C@@H]1C)c1cc(-c2nnc([C@](C)(N)Cc3cccc(OC)c3)o2)c(Cl)c(N(C)S(C)(=O)=O)n1 | –
46 nM | 5 nM | COCCN(C[C@H]1C[C@@H]1C)c1cc(-c2nnc([C@](C)(N)Cc3ccccc3)o2)c(Cl)c(N(C)S(C)(=O)=O)n1 | Activity [12]: Active; Ratio [4]: 2.3; Ratio [5]: 1.9; Kp [13]: 9; IP [14]: 0.4 nM; Activity [15]: Active; Activity [16]: Active; concentration at 4 h [9]: 3360 nM; Activity [17]: Active; logP [18]: > 3.2; concentration at 24 h [11]: 100 nM
1100 nM | 119 nM | COCCN(C[C@H]1C[C@@H]1C)c1cc(-c2nnc([C@](C)(N)Cc3ccc4c(c3)OCO4)o2)c(Cl)c(N(C)S(C)(=O)=O)n1 | –
– | 29000 nM | COCCN(C[C@H]1C[C@@H]1C)c1cc(-c2nnc([C@](C)(N)Cc3cc(Br)c(F)cc3Br)o2)c(Cl)c(N(C)S(C)(=O)=O)n1 | –
